Published values pooled from the literature.
Target: Calcium/calmodulin-dependent protein kinase type 1 (CAMK1, Homo sapiens, UniProt Q14012)

SMILES | assay | conditions | remaining binding [%]
O=C(Nc1c[nH]nc1C(=O)NC1CCNCC1)c1cc(F)cc(F)c1 | binding, competition with immobilised ligand | 1 µM | 74
CN([C@@H]1CCc2c(CC(=O)O)c3ccccc3n2C1)S(=O)(=O)c1ccc(F)cc1 | cell-free assay, competition with immobilised ligand | 1 µM | 100
N[C@H]1CCN(c2nccc(-c3cnn4ncccc34)n2)C1 | binding | 1 µM | 88
O=C(NCCCN1CCOCC1)c1ccc(Nc2nccc(-c3cc4ccccc4s3)n2)cc1 | binding, competition with immobilised ligand | 1 µM | 75
c1cnn2ncc(-c3ccnc(N4CCC45COC5)n3)c2c1 | binding | 1 µM | 80
CO[C@H]1CC[C@H](CNc2ccc(S(=O)(=O)NC(=O)c3ccc(N4CCN(CC5=C(c6ccc(Cl)cc6)CC(C)(C)CC5)CC4)cc3Oc3cnc4[nH]ccc4c3)cc2[N+](=O)[O-])CC1 | cell-free assay, competition with immobilised ligand | 1 µM | 88
O=C(c1ccc(Nc2nccc(-c3cc4ccccc4s3)n2)cc1)N1CCC(N2CCCC2)CC1 | binding, competition with immobilised ligand | 1 µM | 71
CN(c1nccc(-c2cnn3ncccc23)n1)C1CC1 | binding | 1 µM | 82
CCCOc1ccc([C@H]2[C@H](C(=O)O)[C@@H](c3ccc4c(c3)OCO4)CN2CC(=O)Nc2c(CC)cccc2CC)cc1 | cell-free assay, competition with immobilised ligand | 1 µM | 93
Nc1ncc2c(n1)-c1c([nH]c3ccc(C#CC4CC4)cc13)CCCC2 | binding, competition with immobilised ligand | 1 µM | 100
Cn1cc(Cl)c2c(Oc3c(F)cc(Nc4cc(Cl)nc(N)n4)cc3F)ccnc21 | cell-free assay, competition with immobilised ligand | 0.1 µM | 100
O=C(c1ccc(Nc2ncc(Cl)c(-c3cc4ccccc4s3)n2)cc1)N1CCC(N2CCCC2)CC1 | binding, competition with immobilised ligand | 1 µM | 58
Cc1cnn2ncc(-c3ccnc(N(C)C)n3)c2c1 | binding | 1 µM | 92
CN(C)CC#Cc1ccc(OCCCc2sc(N3CCc4cccc(C(=O)Nc5nc6ccccc6s5)c4C3)nc2C(=O)O)c(F)c1 | cell-free assay, competition with immobilised ligand | 1 µM | 93
CN(C)c1nccc(-c2cnn3ncccc23)n1 | binding | 1 µM | 100
CCN1CCN(Cc2ccc(C(=O)Nc3ccc(C)c(Oc4ccc5c(c4)CC(=O)N5)c3)cc2C(F)(F)F)CC1 | binding, competition with immobilised ligand | 1 µM | 100
c1cncc(-c2cccc(Nc3nccc(NC4CCCCC4)n3)c2)c1 | binding, competition with immobilised ligand | 10 µM | 53
CN(CCCC(F)(F)F)c1nccc(-c2cnn3ncccc23)n1 | binding | 1 µM | 76
CC1=C(C#N)C(c2ccc3c(c2)c(NC(=O)c2ccccc2C)nn3C)C(C#N)=C(C)N1 | cell-free assay, competition with immobilised ligand | 1 µM | 98
COc1cnc(Nc2cccc(S(N)(=O)=O)c2)nc1N1CCN(c2ccccc2)C(=O)C1 | binding, competition with immobilised ligand | 1 µM | 100
